# Assay results taken from ChEMBL document CHEMBL1124804, “Substituted vitamin K epoxide analogues. New competitive inhibitors and substrates of vitamin K1 epoxide reductase” (J Med Chem, 1990).
# Target: T1, Vitamin K epoxide reductase complex subunit 1 (Bos taurus, UniProt Q6B4J2)
# T1 sequence (Q6B4J2 whole entry): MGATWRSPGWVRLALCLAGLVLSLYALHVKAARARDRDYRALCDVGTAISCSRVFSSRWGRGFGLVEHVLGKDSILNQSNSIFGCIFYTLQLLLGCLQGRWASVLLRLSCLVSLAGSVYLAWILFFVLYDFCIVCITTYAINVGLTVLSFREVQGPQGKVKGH
# Assay: Apparent kinetic constant for Vitamin K epoxide reductase
# Summary of the method: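 Beef liver microsomes (0.8 mg) as vitamin K1 epoxide reductase source, 0.02% Emulgen 911. Vitamin K1 epoxide varied (10, 12.5, 16.5, 25, 40 μM) with 5 mM DTT, analogue at 0, 20, 40, 60 μM. Double-reciprocal plots built; Ki taken from replots of Km,app against analogue concentration. Also run at 40 μM epoxide with DTT varied 0.33–2.0 mM.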
row,Compound,Ki [µM]
1,C/C(=C\C(O)C12OC1(C)C(=O)c1ccccc1C2=O)CCCC(C)CCCC(C)CCCC(C)C (stereo not drawn),43
2,CC(C)CCCC(C)CCCC(C)CCCC(C)CC(F)C12OC1(C)C(=O)c1ccccc1C2=O (stereo not drawn),100
3,C/C(=C\CC12OC1(CO)C(=O)c1ccccc1C2=O)CCCC(C)CCCC(C)CCCC(C)C (stereo not drawn),8
4,C/C(=C\CC12OC1(C=O)C(=O)c1ccccc1C2=O)CCCC(C)CCCC(C)CCCC(C)C (stereo not drawn),26
5,CC(C)CCCC(C)CCCC(C)CCCC(C)CC(O)C12OC1(C)C(=O)c1ccccc1C2=O (stereo not drawn),63
6,C/C(=C\CC12OC1(CF)C(=O)c1ccccc1C2=O)CCCC(C)CCCC(C)CCCC(C)C (stereo not drawn),17
7,C/C(=C\CC12OC1(C(F)F)C(=O)c1ccccc1C2=O)CCCC(C)CCCC(C)CCCC(C)C (stereo not drawn),63
8,C/C(=C\CC12OC1(CCl)C(=O)c1ccccc1C2=O)CCCC(C)CCCC(C)CCCC(C)C (stereo not drawn),74
